Measurements from ChEMBL document CHEMBL4251698, “Mitigating the Metabolic Liability of Carbonyl Reduction: Novel Calpain Inhibitors with P1' Extension” (ACS Med Chem Lett, 2018).

How the values were obtained:
[1] = molecular target: T1, Calpain-1 catalytic subunit (Homo sapiens, UniProt P07384); experiment: Inhibition of human erythrocyte calpain 1 using Suc-Leu-Tyr-AMC as substrate by fluorescence assay
T1 sequence (P07384 whole entry): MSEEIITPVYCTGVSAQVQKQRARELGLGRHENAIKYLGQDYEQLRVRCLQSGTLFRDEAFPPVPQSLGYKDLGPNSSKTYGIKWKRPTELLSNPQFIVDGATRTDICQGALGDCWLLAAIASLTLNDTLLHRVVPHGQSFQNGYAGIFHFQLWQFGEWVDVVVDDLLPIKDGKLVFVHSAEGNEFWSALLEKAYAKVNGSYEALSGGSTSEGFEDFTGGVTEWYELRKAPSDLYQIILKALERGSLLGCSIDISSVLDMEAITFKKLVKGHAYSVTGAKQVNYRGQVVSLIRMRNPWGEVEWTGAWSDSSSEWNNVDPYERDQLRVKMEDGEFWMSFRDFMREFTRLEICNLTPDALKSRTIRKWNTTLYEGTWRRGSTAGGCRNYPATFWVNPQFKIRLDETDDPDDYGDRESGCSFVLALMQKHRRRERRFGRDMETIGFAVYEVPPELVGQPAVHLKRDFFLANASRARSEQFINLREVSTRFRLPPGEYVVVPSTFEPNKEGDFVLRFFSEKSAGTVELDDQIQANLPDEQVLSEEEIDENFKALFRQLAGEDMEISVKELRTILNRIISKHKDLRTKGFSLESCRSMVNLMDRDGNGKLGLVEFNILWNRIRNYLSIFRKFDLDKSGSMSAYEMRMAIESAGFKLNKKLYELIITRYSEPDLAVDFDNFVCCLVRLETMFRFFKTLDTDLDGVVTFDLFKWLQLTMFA

[2] = Inhibition of calpain in rat hippocampal slices assessed as reduction in NMDA-induced intracellular spectrin cleavage; format: cell-based
Outline: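 Rat hippocampal slice cultures were challenged with NMDA. The read-out was prevention of intracellular spectrin cleavage, and IC50 values were derived.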

[3] = Intrinsic clearance in cynomolgus monkey liver cytosol at 0.5 uM measured after 15 mins in presence of NADPH by spectrometric method; format: ADME, subcellular, Macaca fascicularis; details: read-out: CLH
Outline: (§1)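 Test compound incubated with monkey or human liver cytosol and percent parent lost over time followed. Intrinsic clearance calculated from this depletion, in µL/min/mg; ranges adjusted to hepatic plasma flow of the species.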

[4] = Intrinsic clearance in human liver cytosol at 0.5 uM measured after 15 mins in presence of NADPH by spectrometric method; format: ADME, subcellular; details: read-out: CLH; outline: as §1
[5] = Clearance in rat hepatocytes; format: ADME, cell-based, Hepatocyte
[6] = Clearance in human hepatocytes; format: ADME, cell-based, Hepatocyte

| Ki [1] [nM] | further results | Compound |
| --- | --- | --- |
| 205 | IC50 [2]: 750 nM | O=C(NC1CC1)C(=O)C(Cc1ccccc1)NC(=O)c1cccnc1-n1ccc(-c2ccccc2)n1 (stereo not given) |
| 2600 |  | CC(C)NC(=O)C(=O)C(Cc1ccccc1)NC(=O)c1cccnc1-n1ccc(-c2ccccc2)n1 (stereo not given) |
| 110 | microsomal CLint at […], 0.5 µM [3]: < 1 µL/min/mg; microsomal CLint at […], 0.5 µM [4]: < 1 µL/min/mg; CLH [5]: 32 µL/min/mg; CLH [6]: 10 µL/min/mg | CCONC(=O)C(=O)C(Cc1ccccc1)NC(=O)c1cccnc1-n1ccc(-c2ccccc2)n1 (stereo not given) |
| 550 |  | O=C(NCC1CC1)C(=O)C(Cc1ccccc1)NC(=O)c1cccnc1-n1ccc(-c2ccccc2)n1 (stereo not given) |
| > 5000 |  | CC1(NC(=O)C(=O)C(Cc2ccccc2)NC(=O)c2cccnc2-n2ccc(-c3ccccc3)n2)CC1 (stereo not given) |
| 1060 |  | CN(C)CCONC(=O)C(=O)C(Cc1ccccc1)NC(=O)c1cccnc1-n1ccc(-c2ccccc2)n1 (stereo not given) |
| 950 |  | N#CCNC(=O)C(=O)C(Cc1ccccc1)NC(=O)c1cccnc1-n1ccc(-c2ccccc2)n1 (stereo not given) |
| 220 |  | CC(C)ONC(=O)C(=O)C(Cc1ccccc1)NC(=O)c1cccnc1-n1ccc(-c2ccccc2)n1 (stereo not given) |
| 330 |  | O=C(NCCc1ccccc1)C(=O)C(Cc1ccccc1)NC(=O)c1cccnc1-n1ccc(-c2ccccc2)n1 (stereo not given) |
| 150 |  | O=C(NOC1CCC1)C(=O)C(Cc1ccccc1)NC(=O)c1cccnc1-n1ccc(-c2ccccc2)n1 (stereo not given) |
| 490 |  | O=C(NC1CCC1)C(=O)C(Cc1ccccc1)NC(=O)c1cccnc1-n1ccc(-c2ccccc2)n1 (stereo not given) |
| 690 |  | CCNC(=O)C(=O)C(Cc1ccccc1)NC(=O)c1cccnc1-n1ccc(-c2ccccc2)n1 (stereo not given) |
| 90 |  | O=C(NOCC1CC1)C(=O)C(Cc1ccccc1)NC(=O)c1cccnc1-n1ccc(-c2ccccc2)n1 (stereo not given) |
| 120 | IC50 [2]: 2150 nM | CONC(=O)C(=O)C(Cc1ccccc1)NC(=O)c1cccnc1-n1ccc(-c2ccccc2)n1 (stereo not given) |
| 480 |  | CCCNC(=O)C(=O)C(Cc1ccccc1)NC(=O)c1cccnc1-n1ccc(-c2ccccc2)n1 (stereo not given) |
| 265 |  | O=C(NOCCN1CCOCC1)C(=O)C(Cc1ccccc1)NC(=O)c1cccnc1-n1ccc(-c2ccccc2)n1 (stereo not given) |
| 75 |  | CCCONC(=O)C(=O)C(Cc1ccccc1)NC(=O)c1cccnc1-n1ccc(-c2ccccc2)n1 (stereo not given) |
| 1350 |  | O=C(NC1CCCC1)C(=O)C(Cc1ccccc1)NC(=O)c1cccnc1-n1ccc(-c2ccccc2)n1 (stereo not given) |
| 110 |  | O=C(NCc1ccccc1)C(=O)C(Cc1ccccc1)NC(=O)c1cccnc1-n1ccc(-c2ccccc2)n1 (stereo not given) |
| 470 |  | C=CCNC(=O)C(=O)C(Cc1ccccc1)NC(=O)c1cccnc1-n1ccc(-c2ccccc2)n1 (stereo not given) |
| 120 |  | O=C(NOC1CCCC1)C(=O)C(Cc1ccccc1)NC(=O)c1cccnc1-n1ccc(-c2ccccc2)n1 (stereo not given) |
| 380 |  | CNC(=O)C(=O)C(Cc1ccccc1)NC(=O)c1cccnc1-n1ccc(-c2ccccc2)n1 (stereo not given) |
| 185 |  | C=CCONC(=O)C(=O)C(Cc1ccccc1)NC(=O)c1cccnc1-n1ccc(-c2ccccc2)n1 (stereo not given) |
| 210 |  | O=C(NCc1nc2ccccc2o1)C(=O)C(Cc1ccccc1)NC(=O)c1cccnc1-n1ccc(-c2ccccc2)n1 (stereo not given) |
